The target of assay [1] is Epidermal growth factor receptor (Homo sapiens) (UniProt P00533). The assay can be described thus: Inhibition of EGFR at 10 uM by HotSpot assay.
In assay [2] the target is Macrophage colony-stimulating factor 1 receptor (Homo sapiens) (UniProt P07333). The assay can be described thus: Inhibition of FMS at 10 uM by HotSpot assay.
The target in assay [3] is Serine/threonine-protein kinase pim-1 (Homo sapiens) (UniProt P11309). The assay can be described thus: Inhibition of PIM1 at 10 uM by HotSpot assay.
The target in assay [4] is Fibroblast growth factor receptor 1 (Homo sapiens) (UniProt P11362). The assay can be described thus: Inhibition of FGFR1 at 10 uM by HotSpot assay.
Assay [5] concerns the target Protein-tyrosine kinase 2-beta (Homo sapiens) (UniProt Q14289). The assay can be described thus: Inhibition of PTK2B at 10 uM by HotSpot assay.
The target of assay [6] is Ephrin type-A receptor 1 (Homo sapiens) (UniProt P21709). Put plainly: Inhibition of EPHA1 at 10 uM by HotSpot assay.
Chain of Ephrin type-A receptor 1 (Homo sapiens) (P21709 whole entry): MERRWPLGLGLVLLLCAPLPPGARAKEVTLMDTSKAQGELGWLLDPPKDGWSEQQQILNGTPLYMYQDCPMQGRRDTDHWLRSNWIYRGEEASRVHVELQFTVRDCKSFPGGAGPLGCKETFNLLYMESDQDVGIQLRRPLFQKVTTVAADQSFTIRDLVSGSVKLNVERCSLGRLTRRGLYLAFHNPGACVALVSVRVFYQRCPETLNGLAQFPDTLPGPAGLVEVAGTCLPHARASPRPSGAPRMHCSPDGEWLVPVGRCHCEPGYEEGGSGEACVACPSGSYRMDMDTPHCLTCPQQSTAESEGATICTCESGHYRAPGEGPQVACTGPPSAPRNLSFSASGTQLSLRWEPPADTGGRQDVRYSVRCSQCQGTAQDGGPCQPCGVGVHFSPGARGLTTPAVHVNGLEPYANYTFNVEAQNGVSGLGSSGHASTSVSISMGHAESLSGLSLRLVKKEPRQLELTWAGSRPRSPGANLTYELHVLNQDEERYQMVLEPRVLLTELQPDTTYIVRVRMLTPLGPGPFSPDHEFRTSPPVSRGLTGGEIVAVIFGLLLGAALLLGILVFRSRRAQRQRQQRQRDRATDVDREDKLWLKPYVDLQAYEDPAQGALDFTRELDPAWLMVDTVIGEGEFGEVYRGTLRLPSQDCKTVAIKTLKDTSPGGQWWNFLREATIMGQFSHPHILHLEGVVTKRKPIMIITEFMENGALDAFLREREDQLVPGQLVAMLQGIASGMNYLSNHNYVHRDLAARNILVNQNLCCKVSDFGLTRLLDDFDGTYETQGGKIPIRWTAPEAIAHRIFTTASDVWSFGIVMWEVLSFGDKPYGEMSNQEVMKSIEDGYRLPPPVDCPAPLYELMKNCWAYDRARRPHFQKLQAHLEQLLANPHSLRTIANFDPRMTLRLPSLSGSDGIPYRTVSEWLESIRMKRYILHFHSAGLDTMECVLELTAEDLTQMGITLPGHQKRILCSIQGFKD
Assay [7] can be described thus: Inhibition of PKA at 10 uM by HotSpot assay.
Assay [8] concerns the target Tyrosine-protein kinase JAK3 (Homo sapiens) (UniProt P52333). Put plainly: Inhibition of JAK3 at 10 uM by HotSpot assay.
Assay [9] deals with Tyrosine-protein kinase Fyn (Homo sapiens) (UniProt P06241). The assay can be described thus: Inhibition of FYN at 10 uM by HotSpot assay.
The target in assay [10] is Homeodomain-interacting protein kinase 1 (Homo sapiens) (UniProt Q86Z02). The assay can be described thus: Inhibition of HIPK1 at 10 uM by HotSpot assay.
Chain of Homeodomain-interacting protein kinase 1 (Homo sapiens) (Q86Z02 whole entry, looked up): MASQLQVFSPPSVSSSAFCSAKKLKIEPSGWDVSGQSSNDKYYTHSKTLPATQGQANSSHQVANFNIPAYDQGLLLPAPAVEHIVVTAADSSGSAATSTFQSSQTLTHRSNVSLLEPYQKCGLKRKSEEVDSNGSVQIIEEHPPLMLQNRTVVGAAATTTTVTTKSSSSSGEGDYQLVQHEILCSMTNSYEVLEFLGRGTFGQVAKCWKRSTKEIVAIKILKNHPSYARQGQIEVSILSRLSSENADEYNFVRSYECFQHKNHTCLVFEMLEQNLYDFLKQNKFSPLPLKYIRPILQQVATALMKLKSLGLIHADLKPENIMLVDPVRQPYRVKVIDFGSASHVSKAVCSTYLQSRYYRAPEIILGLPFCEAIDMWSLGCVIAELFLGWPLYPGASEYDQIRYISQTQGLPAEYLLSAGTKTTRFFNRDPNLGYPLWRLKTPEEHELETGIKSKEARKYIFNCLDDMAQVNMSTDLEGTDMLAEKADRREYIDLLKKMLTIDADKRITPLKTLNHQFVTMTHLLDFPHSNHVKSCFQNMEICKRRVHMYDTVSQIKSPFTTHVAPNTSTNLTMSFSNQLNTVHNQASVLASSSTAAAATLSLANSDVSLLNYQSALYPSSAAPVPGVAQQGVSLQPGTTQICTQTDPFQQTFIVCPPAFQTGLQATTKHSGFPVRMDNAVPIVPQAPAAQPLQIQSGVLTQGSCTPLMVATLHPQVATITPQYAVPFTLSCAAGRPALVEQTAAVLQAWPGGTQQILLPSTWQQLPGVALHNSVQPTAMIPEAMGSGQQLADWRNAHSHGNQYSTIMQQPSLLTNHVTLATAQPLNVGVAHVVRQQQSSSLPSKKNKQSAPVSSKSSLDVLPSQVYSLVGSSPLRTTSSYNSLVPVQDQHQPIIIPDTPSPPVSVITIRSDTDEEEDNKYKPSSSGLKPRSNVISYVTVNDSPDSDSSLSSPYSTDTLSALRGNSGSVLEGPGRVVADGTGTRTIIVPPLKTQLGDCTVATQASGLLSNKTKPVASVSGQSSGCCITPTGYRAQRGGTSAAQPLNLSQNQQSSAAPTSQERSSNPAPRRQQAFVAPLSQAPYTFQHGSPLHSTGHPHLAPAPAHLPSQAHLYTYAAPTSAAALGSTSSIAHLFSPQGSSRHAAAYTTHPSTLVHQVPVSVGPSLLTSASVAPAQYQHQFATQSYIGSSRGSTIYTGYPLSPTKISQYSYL
Assay [11] has as its target Receptor-type tyrosine-protein kinase FLT3 (Homo sapiens) (UniProt P36888). Put plainly: Inhibition of FLT3 at 10 uM by HotSpot assay.
In assay [12] the target is Serine/threonine-protein kinase Chk1 (Homo sapiens) (UniProt O14757). Put plainly: Inhibition of CHK1 at 10 uM by HotSpot assay.
Assay [13] deals with Tyrosine-protein kinase ABL1 (Homo sapiens) (UniProt P00519). Put plainly: Inhibition of ABL1 at 10 uM by HotSpot assay.
The target of assay [14] is DNA-dependent protein kinase catalytic subunit (Homo sapiens) (UniProt P78527). The assay can be described thus: Inhibition of DNA-PK at 10 uM by HotSpot assay.
Assay [15] deals with Ribosomal protein S6 kinase beta-1 (Homo sapiens) (UniProt P23443). The assay can be described thus: Inhibition of p70S6K1 at 10 uM by HotSpot assay.
Chain of Ribosomal protein S6 kinase beta-1 (Homo sapiens) (P23443 whole entry, looked up): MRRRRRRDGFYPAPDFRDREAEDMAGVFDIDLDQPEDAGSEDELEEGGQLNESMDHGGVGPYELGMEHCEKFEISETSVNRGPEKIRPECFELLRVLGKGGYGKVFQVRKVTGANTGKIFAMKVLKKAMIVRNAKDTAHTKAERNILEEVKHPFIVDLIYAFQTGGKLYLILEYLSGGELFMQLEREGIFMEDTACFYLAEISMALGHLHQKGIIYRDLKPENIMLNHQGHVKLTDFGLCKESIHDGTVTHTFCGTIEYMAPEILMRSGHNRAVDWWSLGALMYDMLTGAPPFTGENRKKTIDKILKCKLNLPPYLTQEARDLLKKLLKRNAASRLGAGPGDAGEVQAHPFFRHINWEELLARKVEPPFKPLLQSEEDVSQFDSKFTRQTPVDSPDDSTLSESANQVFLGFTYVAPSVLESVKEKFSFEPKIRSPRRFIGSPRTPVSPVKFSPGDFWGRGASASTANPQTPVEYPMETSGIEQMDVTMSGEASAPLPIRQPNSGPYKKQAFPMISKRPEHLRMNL
The target in assay [16] is RAF proto-oncogene serine/threonine-protein kinase (Homo sapiens) (UniProt P04049). The assay can be described thus: Inhibition of RAF1 at 10 uM by HotSpot assay.
A further assay concerns RXF 393. Put plainly: Cytotoxicity against human RXF393 cells assessed as cell growth at 0.01 uM after 48 hrs by sulforhodamine B assay. It is filed as functional. As to conditions: RXF 393, 48 h, read-out: Activity. (In general: The SRB assay estimates cell density from bound dye.)
For another assay, the system named is SK-MEL-28. The assay can be described thus: Cytotoxicity against human SK-MEL-28 cells assessed as cell growth at 10 uM after 48 hrs by sulforhodamine B assay. It is filed as functional. As to conditions: SK-MEL-28, 48 h, read-out: Activity.
The test system of assay [17] is NCI-H226. Put plainly: Cytotoxicity against human NCI-H226 cells assessed as cell growth at 10 uM after 48 hrs by sulforhodamine B assay. The assay is classed as functional. The following applies: NCI-H226, 48 h, read-out: Activity.
Another assay deals with HOP-62. Put plainly: Cytotoxicity against human HOP62 cells assessed as cell growth at 0.001 uM after 48 hrs by sulforhodamine B assay. It is filed as functional. The following applies: HOP-62, 48 h, read-out: Activity.
For assay [18], the system named is NCI-H226. Put plainly: Cytotoxicity against human NCI-H226 cells assessed as cell growth at 0.01 uM after 48 hrs by sulforhodamine B assay. It is filed as functional. The following applies: NCI-H226, 48 h, read-out: Activity.
Assay [19] has as its system CCRF-CEM. The assay can be described thus: Growth inhibition of human CCRF-CEM cells after 48 hrs by sulforhodamine B assay. It is filed as functional. In outline: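 Five-dose SRB assay. Cells in RPMI 1640 with 5% FBS and 2 mM L-glutamine were seeded at 5,000–40,000 cells/well, with a TCA-fixed time-zero plate (Tz) taken at 24 h. Compound stocks were in DMSO, serially diluted 10-fold or ½-log to five concentrations, and incubated 48 h at 37 °C. Plates were stained with SRB and read at 515 nm. IC₅₀ was taken where [(Ti−Tz)/(C−Tz)]×100 = 50.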

Assay [20] deals with SR. Put plainly: Cytotoxicity against human SR cells assessed as cell growth at 100 nM after 48 hrs by sulforhodamine B assay. The assay is classed as functional. As to conditions: read-out: Activity.
The next assay has as its system A549. The assay can be described thus: Cytotoxicity against human A549 cells assessed as cell growth at 0.001 uM after 48 hrs by sulforhodamine B assay. The assay is classed as functional. As to conditions: A549, 48 h, read-out: Activity.
The subject of assay [21] is PC-3. Put plainly: Cytotoxicity against human PC3 cells assessed as cell growth at 1 uM after 48 hrs by sulforhodamine B assay. It is filed as functional. As to conditions: PC-3, 48 h, read-out: Activity.
Assay [22] deals with PC-3. The assay can be described thus: Cytotoxicity against human PC3 cells assessed as cell growth at 0.01 uM after 48 hrs by sulforhodamine B assay. The assay is classed as functional. The following applies: PC-3, 48 h, read-out: Activity.
A further assay relates to HOP-92. Put plainly: Cytotoxicity against human HOP92 cells assessed as cell growth at 1 uM after 48 hrs by sulforhodamine B assay. It is filed as functional. As to conditions: HOP-92, 48 h, read-out: Activity.
Assay [23] has as its system CCRF-CEM. The assay can be described thus: Cytotoxicity against human CCRF-CEM cells assessed as cell growth at 1 uM after 48 hrs by sulforhodamine B assay. The assay is classed as functional. As to conditions: read-out: Activity.
For the next assay, the system named is MCF7. Put plainly: Cytotoxicity against human MCF7 cells assessed as cell growth at 100 nM after 48 hrs by sulforhodamine B assay. It is filed as functional. As to conditions: MCF7, 48 h, read-out: Activity.
Assay [24] has as its system CCRF-CEM. The assay can be described thus: Cytotoxicity against human CCRF-CEM cells assessed as cell growth at 10 uM after 48 hrs by sulforhodamine B assay. As to conditions: read-out: Activity. It is filed as functional.
In assay [25] the test system is SR. The assay can be described thus: Growth inhibition of human SR cells after 48 hrs by sulforhodamine B assay. The assay is classed as functional. In outline: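 Cells grown in RPMI 1640 with 5% FBS and 2 mM L-glutamine, seeded at 5,000–40,000 cells/well according to doubling time. After 24 h, time-zero plates are TCA-fixed. Five concentrations (10-fold or ½log dilutions, DMSO stocks) are applied for 48 h at 37 °C, 5% CO₂. Cells are TCA-fixed, SRB-stained and read at 515 nm. IC₅₀ is taken from [(Ti−Tz)/(C−Tz)]×100 = 50.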

The subject of the next assay is SN12C. The assay can be described thus: Cytotoxicity against human SN12C cells assessed as cell growth at 10 uM after 48 hrs by sulforhodamine B assay. The assay is classed as functional. The following applies: read-out: Activity.
[26] abbreviates: read-out: LC50 (the source's name).

Where only a bound is given, the exact number is not on record here.

Chain of Epidermal growth factor receptor (Homo sapiens) (P00533 whole entry): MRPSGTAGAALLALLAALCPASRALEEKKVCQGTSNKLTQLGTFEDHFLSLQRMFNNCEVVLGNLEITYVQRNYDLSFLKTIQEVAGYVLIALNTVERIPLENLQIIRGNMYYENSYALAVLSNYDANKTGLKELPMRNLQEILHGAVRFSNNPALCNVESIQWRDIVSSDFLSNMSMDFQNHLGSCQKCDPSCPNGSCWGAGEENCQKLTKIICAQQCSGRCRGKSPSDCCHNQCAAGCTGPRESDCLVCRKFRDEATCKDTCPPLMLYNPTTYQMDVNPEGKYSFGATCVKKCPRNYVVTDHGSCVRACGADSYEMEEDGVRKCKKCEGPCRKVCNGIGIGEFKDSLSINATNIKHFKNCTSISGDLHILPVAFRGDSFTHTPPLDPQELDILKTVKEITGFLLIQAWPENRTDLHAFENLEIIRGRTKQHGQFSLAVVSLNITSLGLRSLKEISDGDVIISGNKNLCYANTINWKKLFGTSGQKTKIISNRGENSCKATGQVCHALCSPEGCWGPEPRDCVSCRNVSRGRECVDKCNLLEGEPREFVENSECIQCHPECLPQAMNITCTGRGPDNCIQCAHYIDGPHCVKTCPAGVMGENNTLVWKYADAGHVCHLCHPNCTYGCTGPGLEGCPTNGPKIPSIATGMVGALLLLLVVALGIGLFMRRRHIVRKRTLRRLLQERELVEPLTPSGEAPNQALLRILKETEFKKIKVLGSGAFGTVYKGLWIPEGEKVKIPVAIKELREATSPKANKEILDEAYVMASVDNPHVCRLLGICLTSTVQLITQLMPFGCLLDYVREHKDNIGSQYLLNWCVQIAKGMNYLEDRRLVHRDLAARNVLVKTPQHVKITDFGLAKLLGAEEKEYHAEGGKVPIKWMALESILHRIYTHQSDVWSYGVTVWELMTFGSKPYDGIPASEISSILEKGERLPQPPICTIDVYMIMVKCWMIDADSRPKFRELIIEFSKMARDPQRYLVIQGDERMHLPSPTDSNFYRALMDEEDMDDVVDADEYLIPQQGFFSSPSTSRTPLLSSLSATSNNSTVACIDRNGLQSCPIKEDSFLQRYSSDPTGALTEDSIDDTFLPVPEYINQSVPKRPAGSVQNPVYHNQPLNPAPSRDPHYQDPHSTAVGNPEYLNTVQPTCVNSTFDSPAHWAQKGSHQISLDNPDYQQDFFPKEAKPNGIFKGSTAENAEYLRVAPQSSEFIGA
Chain of Receptor-type tyrosine-protein kinase FLT3 (Homo sapiens) (P36888 whole entry): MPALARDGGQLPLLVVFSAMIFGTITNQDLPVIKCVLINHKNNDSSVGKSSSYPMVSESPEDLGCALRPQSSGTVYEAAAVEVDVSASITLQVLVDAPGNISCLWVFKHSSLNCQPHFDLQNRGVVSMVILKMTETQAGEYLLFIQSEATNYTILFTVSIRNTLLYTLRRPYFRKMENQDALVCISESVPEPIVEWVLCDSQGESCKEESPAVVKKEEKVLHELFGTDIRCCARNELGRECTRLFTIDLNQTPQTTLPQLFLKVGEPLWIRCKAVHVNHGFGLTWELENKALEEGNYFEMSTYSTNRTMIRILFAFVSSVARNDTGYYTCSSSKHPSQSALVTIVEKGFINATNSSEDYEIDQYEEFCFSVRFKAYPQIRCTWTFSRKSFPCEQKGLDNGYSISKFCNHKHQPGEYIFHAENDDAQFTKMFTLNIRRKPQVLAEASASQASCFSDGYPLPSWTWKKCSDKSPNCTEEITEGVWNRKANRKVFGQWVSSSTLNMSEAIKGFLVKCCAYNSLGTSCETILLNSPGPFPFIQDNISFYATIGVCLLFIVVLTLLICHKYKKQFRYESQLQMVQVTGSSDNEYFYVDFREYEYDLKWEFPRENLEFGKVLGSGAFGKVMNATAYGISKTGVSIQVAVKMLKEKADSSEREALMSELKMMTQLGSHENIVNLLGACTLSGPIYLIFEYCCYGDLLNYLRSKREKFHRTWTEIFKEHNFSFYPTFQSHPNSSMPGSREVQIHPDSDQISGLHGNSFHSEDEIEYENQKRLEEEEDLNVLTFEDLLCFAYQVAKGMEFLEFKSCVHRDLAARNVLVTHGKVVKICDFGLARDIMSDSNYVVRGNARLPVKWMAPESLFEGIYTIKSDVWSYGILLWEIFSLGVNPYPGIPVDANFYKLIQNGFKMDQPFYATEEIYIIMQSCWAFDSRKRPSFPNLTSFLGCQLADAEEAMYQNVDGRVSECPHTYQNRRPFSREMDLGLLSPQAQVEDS

Usually inhibition stands for the relative decrease from the control value, in per cent. A low value points to a weak effect. With `CC(=O)Nc1cccc(-c2ccc(-c3ccnc(NC(=O)Nc4cc(C(F)(F)F)cc(C(F)(F)F)c4)n3)cn2)c1.Cl`, the inhibition in [1] was less than 50%; in [2], less than 50%; in [3] it was 60%; in [4], less than 50%; in [5], less than 50%; in assay [6], less than 50%. The inhibition in [7] was less than 50%; in assay [8], less than 50%; in assay [9], 50%; in assay [10] it was less than 50%; in assay [11] it was 50%; in [12], less than 50%. The inhibition is 70% in assay [13], less than 50% in assay [14], less than 50% in assay [15] and less than 50% in assay [16].

The term GI50 denotes the concentration at which growth is held to half of that of the control. In general, TGI refers to the concentration giving total growth inhibition. In the case of `CC(=O)c1ccccc1-c1ccc(-c2ccnc(NC(=O)Nc3cc(N4CCOCC4)cc(C(F)(F)F)c3)n2)cn1`, the growth at 0.01 µM with RXF 393, in the assay with NCI-H226 [18] and with PC-3 [22] was 108% each time. Further, the growth at 10 µM turned out to be 93% in the assay with SK-MEL-28, 71% with NCI-H226 [17], 97% in the assay on CCRF-CEM [24] and 79% in the assay with SN12C. Besides, the growth at 0.001 µM in the assay on HOP-62 amounted to 103%; in the assay on A549 it was 94%. Further, the GI50 with CCRF-CEM [19] and in the assay with SR [25] was greater than 100 µM in each case. In addition, the TGI in the assay on CCRF-CEM [19] and with SR [25] was greater than 100 µM throughout. Further, the CC50 with CCRF-CEM [19] (setting [26]) and in the assay with SR [25] (setting [26]) was greater than 100 µM each time. The growth at 0.1 µM with SR [20] amounted to 74%; with MCF7 it was 100%. Also, the growth at 1 µM in the assay with PC-3 [21] is 78%; in the assay on HOP-92 it was -2%; in the assay with CCRF-CEM [23], 93%.

The record behind these values is ChEMBL document CHEMBL1165943, “Design and synthesis of new anticancer pyrimidines with multiple-kinase inhibitory effect” (Bioorg Med Chem, 2010).
